Experimental data from ChEMBL document CHEMBL4725359, “Development of Potent PfCLK3 Inhibitors Based on TCMDC-135051 as a New Class of Antimalarials” (J Med Chem, 2020).
The source made the active and inactive calls. The calls are words filed in the database; no cut-off is given here.

Assays:
[1] = Inhibition of recombinant full-length Plasmodium falciparum 3D7 CLK3 using ULight-labelled CFFKNIVTPRTPPPSQGK as substrate measured after 1 hr by TR-FRET assay
Procedure, shortened: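 Peptide substrate plus cold ATP with serially diluted inhibitor, 37 °C for 1 h. Stopped with 30 mM EDTA and Eu-anti-phospho antibody (3 nM), 1 h RT, read 665 nm emission. Normalised to no-kinase/no-inhibitor wells; three independent experiments in triplicate, mean ± SEM.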

[2] = system: Plasmodium falciparum; assay: Antimalarial activity against chloroquine-sensitive synchronized ring stage of Plasmodium falciparum 3D7 incubated for 48 to 52 hrs by SYBR green 1 dye based assay; assay type: functional, organism-based
[3] = Distribution coefficient, log D of the compound at pH 7.4 by HPLC method; assay type: physicochemical; settings: octanol/water
[4] = system: Plasmodium falciparum; assay: Antimalarial activity against Plasmodium falciparum isolate GB0006 assessed as reduction in parasitemia at 1 to 10 times EC50 supplemented with fresh medium containing compounds every 24 hrs for 72 hrs relative to control; assay type: functional; parameters: scale not given: the % may be the effect or the level left
Procedure, shortened: (§1)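 Parasite reduction ratio setup: cryopreserved clinical isolates thawed and cultured at least one cycle (~48 h ± 2); new rings 0–3 h post-invasion taken as t = 0. […] 24 h arm: drug removed by two washes; 48 and 72 h arms: fresh drug every 24 h.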

[5] = system: Plasmodium falciparum; assay: Antimalarial activity against Plasmodium falciparum isolate GB0021 assessed as reduction in parasitemia at 1 to 10 times EC50 supplemented with fresh medium containing compounds every 24 hrs for 72 hrs relative to control; assay type: functional; parameters: scale not given: the % may be the effect or the level left; procedure, shortened: as §1
[6] = system: Plasmodium falciparum; assay: Antimalarial activity against Plasmodium falciparum isolate GB0048 assessed as reduction in parasitemia at 1 to 10 times EC50 supplemented with fresh medium containing compounds every 24 hrs for 72 hrs relative to control; assay type: functional; parameters: scale not given: the % may be the effect or the level left; procedure, shortened: as §1
[7] = system: Plasmodium falciparum; assay: Antimalarial activity against Plasmodium falciparum isolate GB0071 assessed as reduction in parasitemia at 1 to 10 times EC50 supplemented with fresh medium containing compounds every 24 hrs for 72 hrs relative to control; assay type: functional; parameters: scale not given: the % may be the effect or the level left; procedure, shortened: as §1
[8] = system: Plasmodium falciparum; assay: Antimalarial activity against Plasmodium falciparum isolate GB0087 assessed as reduction in parasitemia at 1 to 10 times EC50 supplemented with fresh medium containing compounds every 24 hrs for 72 hrs relative to control; assay type: functional; parameters: scale not given: the % may be the effect or the level left; procedure, shortened: as §1
[9] = system: Plasmodium falciparum; assay: Antimalarial activity against Plasmodium falciparum isolate GB0020 assessed as reduction in parasitemia at 1 to 10 times EC50 measured after 24 hrs relative to control; assay type: functional; parameters: scale not given: the % may be the effect or the level left; procedure, shortened: as §1
[10] = system: Plasmodium falciparum; assay: Antimalarial activity against Plasmodium falciparum isolate GB002 assessed as reduction in parasitemia at 1 to 10 times EC50 measured after 24 hrs relative to control; assay type: functional; parameters: scale not given: the % may be the effect or the level left; procedure, shortened: as §1
[11] = system: Plasmodium falciparum; assay: Antimalarial activity against Plasmodium falciparum isolate GB0026 assessed as reduction in parasitemia at 1 to 10 times EC50 measured after 24 hrs relative to control; assay type: functional; parameters: scale not given: the % may be the effect or the level left; procedure, shortened: as §1
[12] = system: Plasmodium falciparum; assay: Antimalarial activity against Plasmodium falciparum isolate GB0020 assessed as reduction in parasitemia at 10 times EC50 measured after 72 hrs; assay type: functional, organism-based; procedure, shortened: as §1
[13] = system: Plasmodium falciparum; assay: Antimalarial activity against Plasmodium falciparum isolate GB002 assessed as reduction in parasitemia at 10 times EC50 measured after 72 hrs; assay type: functional, organism-based; procedure, shortened: as §1
[14] = system: Plasmodium falciparum; assay: Antimalarial activity against Plasmodium falciparum isolate GB0026 assessed as reduction in parasitemia at 10 times EC50 measured after 72 hrs; assay type: functional, organism-based; procedure, shortened: as §1
[15] = system: Plasmodium falciparum; assay: Antimalarial activity against Plasmodium falciparum isolate GB0004 assessed as reduction in parasitemia at 1 to 10 times EC50 supplemented with fresh medium containing compounds every 24 hrs for 72 hrs relative to control; assay type: functional; procedure, shortened: as §1
[16] = system: Plasmodium falciparum; assay: Antimalarial activity against Plasmodium falciparum isolate GB0020 assessed as reduction in parasitemia at 1 to 10 times EC50 supplemented with fresh medium containing compounds every 24 hrs for 72 hrs relative to control; assay type: functional, organism-based; procedure, shortened: as §1
[17] = system: Plasmodium falciparum; assay: Antimalarial activity against Plasmodium falciparum isolate GB002 assessed as reduction in parasitemia at 1 to 10 times EC50 supplemented with fresh medium containing compounds every 24 hrs for 72 hrs relative to control; assay type: functional, organism-based; procedure, shortened: as §1
[18] = system: Plasmodium falciparum; assay: Antimalarial activity against Plasmodium falciparum isolate GB0026 assessed as reduction in parasitemia at 1 to 10 times EC50 supplemented with fresh medium containing compounds every 24 hrs for 72 hrs relative to control; assay type: functional, organism-based; procedure, shortened: as §1

Row | SMILES | IC50 [1] | pIC50 [1] | EC50 ([2]; read-out: EC50) | logD [3] | further results
1 | CCN(CC)Cc1cccc(-c2cc3c(-c4ccc(C(=O)O)c(C(C)C)c4)ccnc3[nH]2)c1 | 25 nM | 7.6 | 309 nM | 0.8 | –
2 | COc1ccccc1-c1cc2c(-c3ccc(C(=O)O)c(C(C)C)c3)ccnc2[nH]1 | 79 nM | 7.1 | 1460 nM | 2.45 | EC50 ([2]; read-out: pEC50 (converted)): 1580 nM
3 | CCc1nc(N)nc(N)c1-c1ccc(Cl)cc1 [PYRIMETHAMINE] | – | – | 18 nM | – | Activity [4]: >=70%; Activity [5]: >=70%; Activity [6]: >=70%; Activity [7]: >=70%; Activity [8]: >=70%; Activity [9]: 45%; Activity [10]: 64%; Activity [11]: 36%; Activity [12]: inactive; Activity [13]: inactive; Activity [14]: inactive
4 | CCN(CC)Cc1ccc(OC)c(-c2cc3c(-c4ccc(C(=O)O)cc4)ccnc3[nH]2)c1 | 34 nM | 7.5 | 3270 nM | 0.65 | –
5 | CCN(CC)Cc1ccc(OC)c(-c2cc3c(-c4cccc(C(C)C)c4)ccnc3[nH]2)c1 | 1300 nM | 6 | – | 4.45 | –
6 | COc1ccc(CN2CCCC2)cc1-c1cc2c(-c3ccc(C(=O)O)c(C(C)C)c3)ccnc2[nH]1 | 38 nM | 7.4 | 382 nM | 2.43 | –
7 | COc1ccc(CN2CCOCC2)cc1-c1cc2c(-c3ccc(C(=O)O)c(C(C)C)c3)ccnc2[nH]1 | 9 nM | 8 | – | – | –
8 | CCN(CC)Cc1ccc(OC)c(-c2cc3c(-c4ccc(-c5nnn[nH]5)c(C(C)C)c4)ccnc3[nH]2)c1 | 19 nM | 7.7 | – | 0.93 | –
9 | COc1ccc(CN(C)C)cc1-c1cc2c(-c3ccc(C(=O)O)c(C(C)C)c3)ccnc2[nH]1 | 29 nM | 7.5 | 457 nM | 0.85 | –
10 | CCN(CC)Cc1cccc(-c2cc3c(-c4ccc(C(=O)O)c(C(C)C)c4)ccnc3[nH]2)c1OC | 17 nM | 7.7 | 3170 nM | 0.74 | EC50 ([2]; read-out: pEC50 (converted)): 2510 nM
11 | COc1ccc(CN)cc1-c1cc2c(-c3ccc(C(=O)O)c(C(C)C)c3)ccnc2[nH]1 | 76 nM | 7.1 | 2800 nM | 0.61 | EC50 ([2]; read-out: pEC50 (converted)): 2510 nM

Further lines, with some results ahead:

Row | IC50 [1] | pIC50 [1] | EC50 ([2]; read-out: EC50) | logD [3] | SMILES | further results
12 | 24 nM | 7.6 | 1180 nM | 0.66 | CCN(CC)Cc1ccc(OC)c(-c2cc3c(-c4ccc(C(=O)O)c(C)c4)ccnc3[nH]2)c1 | EC50 ([2]; read-out: pEC50 (converted)): 2510 nM
13 | 1380 nM | 4.9 | – | – | CCN(CC)Cc1ccc(OC)c(-c2cc3c(-c4ccc(C(C)C)c(C(=O)O)c4)ccnc3[nH]2)c1 | –
14 | 40 nM | 7.4 | – | 0.93 | CCN(CC)Cc1ccc(OC)c(-c2cc3c(-c4ccc(C(=O)O)c(C(C)C)c4)ccnc3[nH]2)c1 | Activity [4]: Active; Activity [15]: Active; Activity [5]: Active; Activity [6]: Active; Activity [7]: Active; Activity [8]: Active; Activity [16]: Active; Activity [17]: Active; Activity [18]: Active
15 | 390 nM | 6.4 | – | 2.45 | CCOC(=O)c1ccc(-c2ccnc3[nH]c(-c4cc(CN(CC)CC)ccc4OC)cc23)cc1C(C)C | –
16 | 22 nM | 7.7 | 3530 nM | 0.59 | CCN(CC)Cc1ccc(O)c(-c2cc3c(-c4ccc(C(=O)O)c(C(C)C)c4)ccnc3[nH]2)c1 | –
